According to ChEMBL document CHEMBL1124291, “New actinomycin D analogues as superior chemotherapeutic agents against primary and advanced colon tumors and colon xenografts in nude mice” (J Med Chem, 1988):

Experiments:
[1] = test system: MC-38; test: Mean survival time of treated / untreated group x100. (number of over 100-day survivors/number of total mice in the group) at a dose 0.30 mg/kg; assay type: functional, Mus musculus; conditions: dose 0.3 mg/kg
In short: (§1)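 CDF1 mice were implanted sc on day 0 with colon 38 adenocarcinoma fragments (70 mg) and given iv drug on days 1, 5 and 9. %T/C = median survival of treated / untreated × 100. Number of mice surviving over 100 days / group total is given in parentheses.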

[2] = test system: MC-38; test: Number of toxic deaths/number of mice in a group of non tumored mice treated in parallel with the tumor-bearing mice and observed for 100 days at a dose 1. 20 mg/Kg; value given as 4/9; assay type: toxicity, cell-based; conditions: mouse, in vivo, 2400 h
In short: (§2)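 Non-tumored CDF1 mice were treated in parallel with colon 38 tumor-bearing mice: iv injections on days 1, 5 and 9, groups of nine. Deaths were counted over 100 days of observation and reported as toxic deaths / mice in group.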

[3] = test system: HT-29; test: 50% inhibition of incorporationf precursor [3H]thymidine into DNA HT-29 cell lines; assay type: functional, cell-based; conditions: Homo sapiens, HT-29, 2 h
In short: (§3)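 HT-29 colon carcinoma monolayers, 10^4 cells per well, five wells per concentration. Drug exposure lasted 2 h, with [³H]thymidine and [2-¹⁴C]uridine (0.5 μCi each) added for the last hour. Cells were washed, trypsinized, counted and precipitated onto glass-fiber filters with 10% TCA. Acid-precipitable radioactivity was measured. IC50 is the concentration inhibiting 50% of incorporation; data are averages of replicate experiments.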

[4] = test system: MC-38; test: Mean survival time of treated / untreated group x100. (number of over 100-day survivors/number of total mice in the group) at a dose 1.20 mg/kg; assay type: functional, Mus musculus; conditions: dose 1.2 mg/kg; in short: as §1
[5] = test system: P388; test: Antitumor activity in P388/S(AMD sensitive) in male BDF1 mice measured as optimal dose
[6] = test system: HT-29; test: 50% inhibition of incorporationf precursor [3H]thymidine into RNA HT-29 cell lines; assay type: functional, cell-based; conditions: Homo sapiens, HT-29, 2 h; in the assay text read “[14C]uridine” for “[3H]thymidine”; in short: as §3
[7] = test system: MC-38; test: Mean survival time of treated / untreated group x100. (number of over 100-day survivors/number of total mice in the group) at a dose 0.15 mg/kg; assay type: functional, Mus musculus; in short: as §1
[8] = test system: B16; test: in vivo Antitumor activity against B16 melanoma cells at dose 300 ug/Kg /inj measured as mean survival time (MST); assay type: functional, Mus musculus
In short: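 B16 melanoma implanted ip on day 0 as 0.2 mL of a 1:5 (weight/volume) brei, in groups of nine BDF₁ mice; drugs given ip. MST is the median survival time in days, with the range of days of death of individual animals; % ILS is percent increase in life span, with survivors on day 65 over total injected.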

[9] = organism: Rattus norvegicus; test: Stimulation of NADPH oxidation in the presence of rat liver microsomes; assay type: functional
In short: (§4)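 Drug-stimulated superoxide generation with rat liver microsomal enzymes and NADPH as cofactor. NADPH oxidation was read at 340 nm. Adrenochrome formed from epinephrine was read at 480 nm, with or without superoxide dismutase. % stimulation = [(drug-stimulated rate − basal rate)/basal rate] × 100. Values are mean ± standard error of triplicate analyses.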

[10] = test system: MC-38; test: Activity against advanced carcinoma C38 tumor in CDF1 Mice at dose 0.15 mg/kg measured as % inhibition of tumor; assay type: functional; conditions: Mus musculus
[11] = test system: MC-38; test: Activity against advanced carcinoma C38 tumor in CDF1 Mice at dose 0.30 mg/kg measured as % inhibition of tumor; assay type: functional; conditions: Mus musculus
[12] = test system: MC-38; test: Mean survival time of treated / untreated group x100. (number of over 100-day survivors/number of total mice in the group) at a dose 0.60 mg/kg; assay type: functional, Mus musculus; conditions: dose 0.6 mg/kg; in short: as §1
[13] = test system: P388; test: Antitumor activity in P388/ADR (adriamycin resistant), in male BDF1 mice measured as optimal dose at dose 0.10-0.8 mg/kg
[14] = test system: MC-38; test: Number of toxic deaths/number of mice in a group of non tumored mice treated in parallel with the tumor-bearing mice and observed for 100 days at a dose 0.60 mg/kg; value given as 0/9; assay type: functional, Mus musculus; conditions: dose 0.6 mg/kg; in short: as §2
[15] = test system: MC-38; test: Activity against advanced carcinoma C38 tumor in CDF1 Mice at dose 1.20 mg/kg measured as % inhibition of tumor; assay type: functional; conditions: Mus musculus
[16] = organism: Rattus norvegicus; test: The formation of adrenochrome from epinephrine in the absence of SOD(super oxide dismutase); assay type: functional; in short: as §4
[17] = test system: MC-38; test: Number of toxic deaths/number of mice in a group of non tumored mice treated in parallel with the tumor-bearing mice and observed for 100 days at a dose 0.30 mg/kg; value given as 0/9; assay type: functional, Mus musculus; conditions: dose 0.3 mg/kg; in short: as §2
[18] = test system: P388 (Mus musculus); test: 50% inhibition of incorporation of precursor [3H]thymidine into DNA P388 cell lines; conditions: P388, 2 h
[19] = organism: Rattus norvegicus; test: The formation of adrenochrome from epinephrine in the presence of SOD(super oxide dismutase); + denotes ' Inhibited'; assay type: functional; in short: as §4
[20] = test system: MC-38; test: Activity against advanced carcinoma C38 tumor in CDF1 Mice at dose 0.60 mg/kg measured as % inhibition of tumor; assay type: functional; conditions: Mus musculus
[21] = test system: MC-38; test: Number of toxic deaths/number of mice in a group of non tumored mice treated in parallel with the tumor-bearing mice and observed for 100 days at a dose 0.15 mg/kg; value given as 1/9; assay type: toxicity, organism-based; parameters: dose 0.15 mg/kg; conditions: mouse, in vivo, 2400 h; in short: as §2
[22] = test system: P388; test: 50% inhibition of incorporation precursor [14C]uridine into RNA P388 cell lines; assay type: functional, cell-based; conditions: Mus musculus
[23] = test system: B16; test: In vivo antitumor activity against B16 melanoma cells at a optimal dose measured as %ILS (%increase life span) at a dose 300 micro g/Kg/inj; assay type: functional, Mus musculus
In short: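 BDF1 mice in groups of nine were implanted ip on day 0 with 0.2 mL of 1:5 (w/v) B16 melanoma brei; drugs were given ip. Survival is reported as median survival time in days with range, and as %ILS, with survivors counted on day 65 out of total injected.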

[24] = organism: Rattus norvegicus; test: DNA-cleaving ability expressed as % of closed circular pBR322 DNA cleaved […] conc 50 uM; assay type: functional
In short: (§5)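 pBR322 DNA (200 μM nucleotides) in 10 mM Tris·HCl pH 7.8 and 50 mM NaCl, with 4 mM Na₂S₂O₄ and 100 μM FeCl₂. Incubated with drug for 1 h at 20 °C, kept air-saturated. Supercoiled and open-circular forms were separated by agarose gel electrophoresis, stained with ethidium bromide and quantitated by densitometry. % cleaved was calculated from the open- and closed-circular amounts.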

[25] = organism: Rattus norvegicus; test: DNA-cleaving ability expressed as % of closed circular pBR322 DNA cleaved at 100 uM conc 100 uM; assay type: functional; in short: as §5

For `Cc1c2oc3c(C)c4oc(-c5ccccc5)nc4c(C(=O)N[C@@H]4C(=O)N[C@H](C(C)C)C(=O)N5CCC[C@H]5C(=O)N(C)CC(=O)N(C)[C@@H](C(C)C)C(=O)O[C@@H]4C)c3nc-2c(C(=O)N[C@@H]2C(=O)N[C@H](C(C)C)C(=O)N3CCC[C@H]3C(=O)N(C)CC(=O)N(C)[C@@H](C(C)C)C(=O)O[C@@H]2C)c(N)c1=O`, which T/C [1] is on record?
Its T/C is 137%.

And the Toxic deaths [2]?
The Toxic deaths was 4.

And the IC50 [3]?
Its IC50 is 580 nM.

And the T/C [4]?
The T/C was 103%.

And the optimal dose [5]?
Its optimal dose is 0.35 mg/kg.

And the IC50 [6]?
Its IC50 is 68 nM.

What about the T/C [7] of the same compound?
The T/C was 103%.

And the MST [8]?
Its MST is 59.

And the NADPH oxidation (nM min-1 (mg of protein)-1) [9]?
The NADPH oxidation (nM min-1 (mg of protein)-1) was 65.

What about the inhibition in vivo at 0.15 mg/kg [10] of the same compound?
The inhibition in vivo at 0.15 mg/kg was 29%.

And the inhibition in vivo at 0.3 mg/kg [11]?
Its inhibition in vivo at 0.3 mg/kg is 70%.

What about the T/C [12] of the same compound?
Its T/C is 170%.

What about the optimal dose [13] of the same compound?
Its optimal dose is 0.6 mg/kg.

What about the Toxic deaths [14] of the same compound?
Its Toxic deaths is 0.

What about the inhibition in vivo at 1.2 mg/kg [15] of the same compound?
Its inhibition in vivo at 1.2 mg/kg is 88%.

And the Adrenochrome formation [16]?
The Adrenochrome formation was 18.8 nM min-1 (mg of protein)-1.

What about the Toxic deaths [17] of the same compound?
Its Toxic deaths is 0.

And the IC50 [18]?
Its IC50 is 780 nM.

What about the Adrenochrome formation [19] of the same compound?
Its Adrenochrome formation is “Inhibited”.

And the inhibition in vivo at 0.6 mg/kg [20]?
The inhibition in vivo at 0.6 mg/kg was 83%.

What about the Toxic deaths [21] of the same compound?
Its Toxic deaths is 1.

And the IC50 [22]?
Its IC50 is 70 nM.

What about the ILS [23] of the same compound?
The ILS was 103%.

What does the source list for BLEOMYCIN?
Activity [24]: 75%; Activity [25]: > 85%
